Active and inactive are the calls of the source. The rule behind the calls is not given here.
What was measured:
[1] = Aqueous solubility of compound; type: physicochemical; conditions: buffer
[2] = molecular target: Eukaryotic translation initiation factor 2-alpha kinase 1 (Homo sapiens) (UniProt Q9BQI3); assay: Activation of EIF2alpha kinase in human CRL2351 cells assessed as reduction in eIF2-GTP-initiator methionine tRNA ternary complex measuring increase in firefly/renilla luciferase ratio at 2.5 uM after 16 hrs by dual luciferase reporter gene assay relative to control; type: cell-based
Eukaryotic translation initiation factor 2-alpha kinase 1 (Homo sapiens), sequence (Q9BQI3 whole entry): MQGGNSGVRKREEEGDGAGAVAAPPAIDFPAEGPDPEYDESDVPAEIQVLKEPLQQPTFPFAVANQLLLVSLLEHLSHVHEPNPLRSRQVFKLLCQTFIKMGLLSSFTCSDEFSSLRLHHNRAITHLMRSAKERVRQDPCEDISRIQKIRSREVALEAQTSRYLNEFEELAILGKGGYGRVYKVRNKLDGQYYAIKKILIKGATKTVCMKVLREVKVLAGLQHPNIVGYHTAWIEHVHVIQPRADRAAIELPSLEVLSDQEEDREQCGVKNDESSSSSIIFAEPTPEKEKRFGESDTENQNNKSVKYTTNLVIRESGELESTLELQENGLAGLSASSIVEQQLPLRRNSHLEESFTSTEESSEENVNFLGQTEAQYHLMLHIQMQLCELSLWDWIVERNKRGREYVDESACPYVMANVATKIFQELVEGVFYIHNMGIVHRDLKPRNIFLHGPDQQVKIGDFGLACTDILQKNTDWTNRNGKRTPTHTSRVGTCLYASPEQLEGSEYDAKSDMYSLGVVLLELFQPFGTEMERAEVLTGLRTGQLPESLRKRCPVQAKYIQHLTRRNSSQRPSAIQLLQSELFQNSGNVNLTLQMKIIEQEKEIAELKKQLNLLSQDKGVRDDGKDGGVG
Method in brief: (§1)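 CRL-2351 cells (10^4 per well) were transiently transfected one day after seeding with the bidirectional pBISA-DL(ATF-4) firefly/renilla luciferase plasmid (Lipofectamine 2000). After 16 h compound exposure, lysates were read by Dual-Glo luciferase. F/R ratio was normalized to DMSO vehicle (F/R = 1). Runs were dose-response with at least four points, in triplicate.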

[3] = Antiproliferative activity against mouse KLN205 cells after 5 days by SRB assay; type: functional, cell-based; conditions: 120 h
Method in brief: (§2)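 Adherent cells were exposed for 5 days to four concentrations (0.54, 1.8, 6, 20 µM), each point in triplicate. Cells were fixed in cold 10% TCA, stained with 0.4% SRB in 1% acetic acid and solubilized in 10 mM Tris pH 10, then A490 was read. Time-zero plates were included. IC50 is 50% growth inhibition from 100×(T−T0)/(C−T0).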

[4] = Antiproliferative activity against human CRL2813 cells after 5 days by SRB assay; type: functional, cell-based; conditions: CRL2813, 120 h; method in brief: as §2
[5] = Antiproliferative activity against human CRL2351 cells after 5 days by SRB assay; type: functional, cell-based; conditions: 120 h; method in brief: as §2
[6] = molecular target: Eukaryotic translation initiation factor 2-alpha kinase 1 (Homo sapiens) (UniProt Q9BQI3); assay: Activation of EIF2alpha kinase in human CRL2351 cells assessed as reduction in eIF2-GTP-initiator methionine tRNA ternary complex measuring increase in firefly/renilla luciferase ratio at 2.5 to 20 uM after 16 hrs by dual luciferase reporter gene assay relative to control; type: cell-based; method in brief: as §1
[7] = molecular target: Eukaryotic translation initiation factor 2-alpha kinase 1 (Homo sapiens) (UniProt Q9BQI3); assay: Activation of EIF2alpha kinase in human CRL2351 cells assessed as reduction in eIF2-GTP-initiator methionine tRNA ternary complex measuring increase in firefly/renilla luciferase ratio at 40 uM after 16 hrs by dual luciferase reporter gene assay relative to control; type: cell-based; method in brief: as §1
[8] = molecular target: Eukaryotic translation initiation factor 2-alpha kinase 1 (Homo sapiens) (UniProt Q9BQI3); assay: Activation of EIF2alpha kinase in human CRL2351 cells assessed as reduction in eIF2-GTP-initiator methionine tRNA ternary complex measuring increase in firefly/renilla luciferase ratio at 10 uM after 16 hrs by dual luciferase reporter gene assay relative to control; type: cell-based; method in brief: as §1
[9] = molecular target: Eukaryotic translation initiation factor 2-alpha kinase 1 (Homo sapiens) (UniProt Q9BQI3); assay: Activation of EIF2alpha kinase in human CRL2351 cells assessed as reduction in eIF2-GTP-initiator methionine tRNA ternary complex measuring increase in firefly/renilla luciferase ratio at 20 uM after 16 hrs by dual luciferase reporter gene assay relative to control; type: cell-based; method in brief: as §1
[10] = molecular target: Eukaryotic translation initiation factor 2-alpha kinase 1 (Mus musculus) (UniProt Q9Z2R9); assay: Activation of EIF2alpha kinase in mouse KLN205 cells assessed as CHOP mRNA expression at 20 uM after 5 hrs by PCR analysis; type: cell-based
Eukaryotic translation initiation factor 2-alpha kinase 1 (Mus musculus), sequence (Q9Z2R9 whole entry): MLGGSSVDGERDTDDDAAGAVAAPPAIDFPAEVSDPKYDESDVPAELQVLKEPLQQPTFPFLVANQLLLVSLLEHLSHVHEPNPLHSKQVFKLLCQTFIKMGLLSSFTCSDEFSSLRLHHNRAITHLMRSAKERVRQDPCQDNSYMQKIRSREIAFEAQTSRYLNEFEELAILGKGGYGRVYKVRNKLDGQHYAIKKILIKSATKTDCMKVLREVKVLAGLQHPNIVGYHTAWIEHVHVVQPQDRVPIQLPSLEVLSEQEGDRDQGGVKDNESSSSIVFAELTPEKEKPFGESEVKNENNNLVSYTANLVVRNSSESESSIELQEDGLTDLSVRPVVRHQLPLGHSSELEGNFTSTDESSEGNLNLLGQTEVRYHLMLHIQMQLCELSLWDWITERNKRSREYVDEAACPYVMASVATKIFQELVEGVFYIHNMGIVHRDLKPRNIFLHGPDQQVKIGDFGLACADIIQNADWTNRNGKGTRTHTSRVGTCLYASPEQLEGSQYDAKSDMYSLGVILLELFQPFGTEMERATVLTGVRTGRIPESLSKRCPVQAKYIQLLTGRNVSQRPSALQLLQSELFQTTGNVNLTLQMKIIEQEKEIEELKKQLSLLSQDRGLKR

[11] = molecular target: Eukaryotic translation initiation factor 2-alpha kinase 1 (Homo sapiens) (UniProt Q9BQI3); assay: Activation of EIF2alpha kinase in human CRL2351 cells assessed as CHOP protein expression at 5 uM […] by Western blot analysis; type: cell-based
Method in brief: (§3)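 Cells were grown to 70% confluency in serum-containing medium without antibiotics, then treated (KLN at 20 µM, CRL-2351 at 5 µM) for 6 h. They were washed in cold PBS and lysed on ice for 1 h. Protein was measured by BCA. SDS-PAGE immunoblots were probed for phospho-Ser51 eIF2α, total eIF2α, CHOP and β-actin.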

[12] = molecular target: Eukaryotic translation initiation factor 2-alpha kinase 1 (Mus musculus) (UniProt Q9Z2R9); assay: Activation of EIF2alpha kinase in mouse KLN205 cells assessed as phosphorylation of eIF2alpha at 20 uM […] by Western blot analysis; type: cell-based; method in brief: as §3
[13] = molecular target: Eukaryotic translation initiation factor 2-alpha kinase 1 (Mus musculus) (UniProt Q9Z2R9); assay: Activation of EIF2alpha kinase in mouse KLN205 cells assessed as CHOP protein expression at 20 uM after […] by Western blot analysis; type: cell-based; method in brief: as §3
[14] = molecular target: Eukaryotic translation initiation factor 2-alpha kinase 1 (Homo sapiens) (UniProt Q9BQI3); assay: Activation of EIF2alpha kinase in human CRL2351 cells assessed as phosphorylation of eIF2alpha at 5 uM […] by Western blot analysis; type: cell-based; method in brief: as §3
[15] = molecular target: Eukaryotic translation initiation factor 2-alpha kinase 1 (Mus musculus) (UniProt Q9Z2R9); assay: Activation of EIF2alpha kinase in mouse KLN205 cells assessed as reduction in eIF2-GTP-initiator methionine tRNA ternary complex measuring increase in firefly/renilla luciferase ratio at 20 uM after 16 hrs by dual luciferase reporter gene assay relative to control; type: cell-based
Method in brief: (§4)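 KLN-205 cells were stably transfected with the bidirectional pBISA-DL(ATF-4) firefly/renilla luciferase reporter: 10^5 cells were seeded per 60-mm dish, transfected the next day and selected with antibiotics. After 16 h compound exposure, lysates were read by Dual-Glo luciferase. F/R ratio was normalized to DMSO vehicle (F/R = 1).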

[16] = molecular target: Eukaryotic translation initiation factor 2-alpha kinase 1 (Homo sapiens) (UniProt Q9BQI3); assay: Activation of EIF2alpha kinase in human CRL2351 cells assessed as CHOP mRNA expression at 5 uM after 5 hrs by PCR analysis; type: cell-based
[17] = molecular target: Eukaryotic translation initiation factor 2-alpha kinase 1 (Homo sapiens) (UniProt Q9BQI3); assay: Activation of EIF2alpha kinase in human CRL2351 cells assessed as reduction in eIF2-GTP-initiator methionine tRNA ternary complex measuring increase in firefly/renilla luciferase ratio at 5 uM after 16 hrs by dual luciferase reporter gene assay relative to control; type: cell-based; method in brief: as §1
[18] = molecular target: Eukaryotic translation initiation factor 2-alpha kinase 1 (Mus musculus) (UniProt Q9Z2R9); assay: Activation of EIF2alpha kinase in mouse KLN205 cells assessed as reduction in eIF2-GTP-initiator methionine tRNA ternary complex measuring increase in firefly/renilla luciferase ratio at 5 uM after 16 hrs by dual luciferase reporter gene assay relative to control; type: cell-based; method in brief: as §4
[19] = molecular target: Eukaryotic translation initiation factor 2-alpha kinase 1 (Mus musculus) (UniProt Q9Z2R9); assay: Activation of EIF2alpha kinase in mouse KLN205 cells assessed as reduction in eIF2-GTP-initiator methionine tRNA ternary complex measuring increase in firefly/renilla luciferase ratio at 2.5 to 80 uM after 16 hrs by dual luciferase reporter gene assay relative to control; type: cell-based; method in brief: as §4
[20] = molecular target: Eukaryotic translation initiation factor 2-alpha kinase 1 (Homo sapiens) (UniProt Q9BQI3); assay: Activation of EIF2alpha kinase in human CRL2351 cells assessed as reduction in eIF2-GTP-initiator methionine tRNA ternary complex measuring increase in firefly/renilla luciferase ratio at 2.5 to 80 uM after 16 hrs by dual luciferase reporter gene assay relative to control; type: cell-based; method in brief: as §1

| SMILES | IC50 [3] | IC50 [4] | IC50 [5] | other results |
| --- | --- | --- | --- | --- |
| O=C(Nc1ccc(Cl)c(C(F)(F)F)c1)Nc1ccc(Cl)c(C(F)(F)F)c1 | 1.3 µM | 1.8 µM | 2.4 µM | solubility [1]: Insoluble; Ratio [2]: 11 |
| Cc1ccc(NC(=O)Nc2ccc(Cl)c(Cl)c2)cc1OCCN1CCNCC1 | > 20 µM | 5.2 µM | 5 µM | Activity [6]: Active |
| O=C(Nc1ccc(Cl)c(Cl)c1)Nc1ncccc1O | > 20 µM | 1.6 µM | 1.4 µM | Ratio [7]: 12 |
| Cc1ccc(NC(=O)Nc2ccc(Cl)c(C(F)(F)F)c2)cc1OCCN1CCNCC1 | > 20 µM | 2.5 µM | 1.8 µM |  |
| Cc1ccc(NC(=O)Nc2ccc(Cl)c(C(F)(F)F)c2)cc1O | > 20 µM | 1.6 µM | 9.5 µM | Ratio [8]: 11 |
| Cc1ccc(NC(=O)Nc2ccc(Cl)c(Cl)c2)cc1O | > 20 µM | 2.3 µM | 7.5 µM | Ratio [9]: 11 |
| O=C(Nc1cc(C(F)(F)F)cc(C(F)(F)F)c1)Nc1ncccc1O | 14.8 µM | 0.6 µM | 0.7 µM |  |
| O=C(Nc1cc(C(F)(F)F)cc(C(F)(F)F)c1)Nc1cc(C(F)(F)F)cc(C(F)(F)F)c1 | 4.2 µM | 0.3 µM | 1.8 µM | Activity [10]: Active; solubility [1]: Insoluble; Ratio [2]: 11; Activity [11]: Active; Activity [12]: Active; Activity [13]: Active; Activity [14]: Active; Activity [15]: Active; Activity [16]: Active |
| Cc1ccc(NC(=O)Nc2ccc(Cl)c(Cl)c2)cc1OCCN1CCOCC1 | > 20 µM | 12 µM | 2.4 µM | Activity [6]: Active |
| Cc1ccc(NC(=O)Nc2cc(C(F)(F)F)cc(C(F)(F)F)c2)cc1OCCN1CCOCC1 | 18.8 µM | 0.8 µM | 2.3 µM | Ratio [8]: 10 |
| Cc1ccc(NC(=O)Nc2ccc(Cl)c(C(F)(F)F)c2)cc1OCCN(C)C | 13.6 µM | 2.3 µM | 2.4 µM |  |
| Cc1ccc(NC(=O)Nc2cc(C(F)(F)F)cc(C(F)(F)F)c2)cc1OCCN1CCNCC1 | > 20 µM | 3.2 µM | 4.2 µM | Ratio [8]: 9 |
| COc1cc(NC(=O)Nc2cc(C(F)(F)F)cc(C(F)(F)F)c2)ccc1C | 6.6 µM | 0.5 µM | 1.8 µM | Activity [10]: Active; Ratio [17]: 9; Activity [11]: Active; Activity [12]: Active; Activity [13]: Active; Activity [14]: Active; Activity [18]: Active; Activity [16]: Active |
| Cc1ccc(NC(=O)Nc2cc(C(F)(F)F)cc(C(F)(F)F)c2)cc1OCCN(C)C | 8.9 µM | 7.6 µM | 2.4 µM | Ratio [8]: 9 |
| Cc1ccc(NC(=O)Nc2cc(C(F)(F)F)cc(C(F)(F)F)c2)cc1O | 15.7 µM | 1.2 µM | 2.8 µM |  |
| COc1cc(NC(=O)Nc2ccc(Cl)c(C(F)(F)F)c2)ccc1C | 18.6 µM | 2.8 µM | 2.3 µM | Ratio [17]: 8 |
| COc1cc(NC(=O)Nc2ccc(Cl)c(Cl)c2)ccc1C | > 20 µM | 0.5 µM | 0.8 µM | Activity [10]: inactive; Ratio [17]: < 2; Activity [11]: inactive; Activity [6]: inactive; Activity [12]: inactive; Activity [13]: inactive; Activity [14]: inactive; Activity [16]: inactive |
| O=C(Nc1ccc(Cl)c(Cl)c1)Nc1ccc(Cl)c(Cl)c1 | > 20 µM | 1 µM | 2.4 µM | solubility [1]: Insoluble; Ratio [17]: 11 |
| Cc1ccc(NC(=O)Nc2ccc(Cl)c(C(F)(F)F)c2)cc1OCCN1CCOCC1 | > 20 µM | 1.1 µM | 2.6 µM |  |
| O=C(Nc1ccc(Cl)c(C(F)(F)F)c1)Nc1ncccc1O | 15.4 µM | 0.6 µM | 0.8 µM | Activity [19]: Active; Activity [10]: Active; Activity [20]: Active; Activity [11]: Active; Activity [12]: Active; Activity [13]: Active; Activity [14]: Active; Activity [16]: Active |
| Cc1ccc(NC(=O)Nc2ccc(Cl)c(Cl)c2)cc1OCCN(C)C | 14.7 µM | 5.8 µM | 4.1 µM | Activity [6]: Active |
